Experimental data as given in PMC12044415 (RSC Advances, 2025).

Legend:
Experiment in all cases: Cell viability assay
Format in all cases: cell-based, human
[1] = tested on: A2780 (cisplatin-sensitive ovarian cancer cells); conditions: read-out: IC50 A2780; 96 h of incubation
Procedure, shortened: (§1)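 Cells cultured per supplier at 37 °C, 5% CO2, and seeded at 1.5 × 10^3 per well. Treated with six concentrations of test compound (0.001, 0.01, 0.1, 1, 10 and 100 μM final), diluted into culture medium from a 10 mM DMSO stock; cisplatin stock in water. Viability read by CellTiter-Glo after 96 h. IC50 from triplicates, error bars as standard deviations.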

[2] = tested on: A2780cis (cisplatin-resistant ovarian cancer cells); conditions: read-out: IC50 A2780cis; 96 h of incubation
Procedure, shortened: as §1

[3] = tested on: MDA-MB-231 (triple-negative breast cancer); conditions: read-out: IC50 MDA-MB-231; 96 h of incubation
Procedure, shortened: as §1

U87 (glioblastoma) = conditions: read-out: IC50 U87; 96 h of incubation
Procedure, shortened: as §1

[4] = tested on: MRC-5 (normal lung fibroblasts); conditions: read-out: IC50 MRC-5; 96 h of incubation
Procedure, shortened: as §1

Row | Compound | IC50 [1] [µM] | IC50 [2] [µM] | IC50 [3] [µM] | IC50 (U87 (glioblastoma)) [µM] | IC50 [4] [µM]
1 | C[N+]12CN3CN(C1)C[PH]([Pd]([I])([c]1ccc([N+](=O)[O-])cc1)[PH]14CN5CN(C[N+](C)(C5)C1)C4)(C3)C2.F[P-](F)(F)(F)(F)F.F[P-](F)(F)(F)(F)F [7b] | 3.1 ± 0.3 | 0.18 ± 0.02 | 6.7 ± 0.9 | 90 ± 10 | > 100
2 | N.N.[Cl][Pt][Cl] [Cisplatin, cisplatin, reference compound] |  | 45 ± 5 |  | 10.4 ± 0.4 | 4 ± 1
